Assay outcomes deposited in PubChem BioAssay by several laboratories.
hK5 inh = blocks human kallikrein 5 protease activity; Q9Y337; recombinant hK5, fluorogenic AMC substrate cleavage; inhibition, % at 5 µM; 210,000 tested, 0.59% active; AID 873;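 active = inhibition of 40% or more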;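 note: 0% = enzyme controls without compound and 100% = no-enzyme blanks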
Furin inh = human furin inhibition | purified furin, fluorogenic substrate cleavage | inhibition, % at 20 µM or 30 µM | 220,000 tested, 0.061% active | AID 463115; in the data active = inhibition above about 25%
Target sequence (P09958 108-714 limits assumed): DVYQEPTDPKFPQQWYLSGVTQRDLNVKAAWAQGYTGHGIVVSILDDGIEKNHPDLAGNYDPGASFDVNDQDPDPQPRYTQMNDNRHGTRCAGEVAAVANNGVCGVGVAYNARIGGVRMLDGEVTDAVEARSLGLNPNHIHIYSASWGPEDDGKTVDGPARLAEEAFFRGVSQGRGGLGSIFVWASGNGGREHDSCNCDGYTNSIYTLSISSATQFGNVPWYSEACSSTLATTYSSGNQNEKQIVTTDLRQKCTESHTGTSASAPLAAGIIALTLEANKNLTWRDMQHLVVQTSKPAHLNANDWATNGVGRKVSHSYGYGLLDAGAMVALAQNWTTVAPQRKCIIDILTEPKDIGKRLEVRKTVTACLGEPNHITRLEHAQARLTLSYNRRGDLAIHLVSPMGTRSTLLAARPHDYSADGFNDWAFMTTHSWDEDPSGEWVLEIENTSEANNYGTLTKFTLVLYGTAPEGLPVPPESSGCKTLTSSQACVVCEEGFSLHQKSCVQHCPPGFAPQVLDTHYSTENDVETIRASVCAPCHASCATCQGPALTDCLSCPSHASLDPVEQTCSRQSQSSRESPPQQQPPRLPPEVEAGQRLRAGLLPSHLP
FXIa inh = blocks human coagulation factor XIa protease activity. P03951. purified FXIa, Boc-Glu-Ala-Arg-AMC fluorogenic substrate. inhibition, % at 5 µM. 220,000 tested, 0.14% active. AID 798;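 active = inhibition of at least 40%; inactive = inhibition below 40%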;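 note: fluorescence of freed AMC excited at 355 nm; 0% = enzyme without compound and 100% = no enzyme blank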
FXIIa inh 1536 = blocks human coagulation factor XIIa protease activity; purified FXIIa, Boc-QGR-AMC fluorogenic substrate, 2 h; P00748; inhibition, % at 5 µM; 220,000 tested, 0.3% active; in the data active = inhibition above about 40%;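 note: 0% = enzyme with no compound and 100% = blank without enzyme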
thrombin 1536 = inhibitors of human thrombin | 220,000 tested, 0.26% active | AID 1046 | alpha-thrombin, Boc-VPR-AMC fluorogenic substrate cleavage | inhibition, % at 5 µM | P00734;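 active = inhibition at or above 40%; inactive = inhibition below 40%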;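 note: 0% = enzyme with no compound and 100% = wells without enzyme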
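System – human alpha-thrombin · Medium – pH 7.5 Tris (50 mM) with NaCl 150 mM, Tween 20 0.05% · Compound – single-point dosing at 5 µM, 0.2% DMSO · Incubation – enzyme reaction carried out at room temperature · Technique – fluorescence of released AMC, ex 355 nm, em 460 nm · Read-out basis – % inhibition of thrombin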
* marks the source's active call; other numbers are inactive results; / = no result shown. A selection: hits, their analogues and other compounds. The true share with any hit is near 1.1%.

SMILES	hK5 inh	Furin inh	FXIa inh	FXIIa inh 1536	thrombin 1536
Cc1cc(N2CCN(S(=O)(=O)c3ccc4ccccc4c3)CC2)n2ncnc2n1	-5	-13	-5	4	-13
Cc1ccc(-c2[nH]nc3c2C(c2ccoc2)C(C#N)=C(N)O3)cc1C (stereo not given)	62*	-2	-5	-3	-2
O=C(CC(c1ccc(F)cc1)c1ccco1)N1CCOCC1 (stereo not given)	59*	-4	2	31	43*
CCC(C)(C)NC(=O)C(c1ccccn1)N(C(=O)c1csnn1)c1ccc(C)cc1 (stereo not given)	-1	-13	-6	6	-17
Cc1ccc(CSc2ncnc3c2cnn3-c2ccc(C)cc2)cc1	45*	-12	22	41*	21
CCOc1ccc(N(CC(=O)Nc2cc(C)ccc2C)S(=O)(=O)c2c(C)[nH]c(=O)[nH]c2=O)cc1	34	-5	24	100*	16
CN(Cc1ccccc1)c1nc2c(c(=O)[nH]c(=O)n2C)n1CCSc1ncccn1	/	-18	/	/	/
Cc1cc2oc(=O)cc(Cn3nnc(-c4ccc(Cl)cc4)n3)c2cc1C(C)C	-4	-21	-4	5	-14
COc1cc(NC(=O)CN2CCN(S(=O)(=O)c3ccc(C(C)C)cc3)CC2)cc(OC)c1	40*	-17	15	26	10
O=S(=O)(NC(=NCCc1ccc(Cl)cc1)c1ccccc1Cl)c1cccs1	3	-20	1	5	1
Cc1ccc(NC(=O)c2ccc(OC(=O)COc3cccc(Cl)c3)cc2)cc1	-15	-19	7	8	77*
Cc1cccc2c1NC1(CCCC1)CC2C (stereo not given)	0	-15	-2	2	-6
Cc1cc(C)n(-c2nnc(C)n2NS(=O)(=O)c2ccc(F)cc2)n1	4	-14	10	71*	2
O=C(CC12CC3CC(CC(C3)C1)C2)NCC(=O)N1CCc2ccccc2C1	-2	-14	0	4	2
O=C(NC(=S)Nc1ccc(S(=O)(=O)Nc2nccs2)cc1)c1ccccc1	-3	-1	-12	-2	-6
CC(=O)c1cc2c(cc1NC(=O)c1ccc(C)cc1)OCO2	-12	-30	-4	6	-4
CCc1ccccc1NC(=O)c1nnn(CC(=O)Nc2cccc(C)c2C)c1N	-5	3	2	17	1
COc1cccc(/C(O)=C2/C(=O)C(=O)N(CCCN3CCOCC3)C2c2ccncc2)c1 (stereo not given)	117*	-10	-3	-4	1
CCOC(=O)C[n+]1c(C)sc2ccc(OC)cc21	-10	-16	9	43*	1
CCn1cc(C(=O)NCc2ccc(Cl)cc2)c(=O)c2cc(S(=O)(=O)N3CCOCC3)ccc21	-6	-18	6	14	56*
CCOC(=O)CC1Sc2ccccc2NC1=S (stereo not given)	80*	11	4	0	-7
Cc1ccc(C(=O)NC(NC(=S)Nc2ccc(S(N)(=O)=O)cc2)C(Cl)(Cl)Cl)cc1 (stereo not given)	44*	-13	-4	2	30
O=C(CNC(=O)Cc1ccccc1)NCC(=O)OCC(=O)c1ccc(F)cc1	-13	-16	-8	-2	-3
CCOc1ncccc1C(=O)OCC(=O)Nc1ccc(C(N)=O)cc1	42*	-7	14	45*	3
CC1(C)CC(=O)C(N=Nc2cccc(F)c2C#N)=C(O)C1	-1	5	-2	4	-8
SMILES	hK5 inh	Furin inh	FXIa inh	FXIIa inh 1536	thrombin 1536
Cc1cccc(/C=N/n2c(C)cc(C)c(C#N)c2=O)c1	-5	-7	3	7	-3
CCCC(=O)Nc1cccc(-c2nc3ccccc3c(=O)o2)c1	-1	-24	-5	7	-17
Cc1ccc(/C=C/C(=O)Nc2cccc(S(=O)(=O)N3CCOCC3)c2)o1	72*	4	-5	7	40
Cc1c(C(=O)NCCc2ccccc2)oc2ccc(S(=O)(=O)N3CCC4(CC3)OCCO4)cc12	-6	-3	8	8	-1
COc1ccc(Cl)cc1N(CC(=O)NC(C)(C)C)S(=O)(=O)c1ccc(C)c([N+](=O)[O-])c1	45*	-10	12	20	29
O=S(=O)(/C=C/c1ccccc1)NC1CCCCCCC1	-13	-17	-1	9	-4
CC(=O)N1CCCC(C(=O)c2ccc(Oc3ccccc3)cc2)C1 (stereo not given)	5	-5	-3	7	-10
CCC(=O)n1nc(-c2ccc(OC)cc2)nc1NCc1cccs1	-5	-19	1	7	89*
Cc1cccc(Nc2nc(NCCCN3CCOCC3)nc(N)c2[N+](=O)[O-])c1	-3	21	10	9	1
CCc1nnc(NC(=O)CSc2nc3c(cc2C#N)CCCC3)s1	49*	-19	1	3	12
O=C1c2ccccc2C(=O)N1OS(=O)(=O)c1ccccc1	-23	-22	43*	76*	34
O=C(O)Cn1c(SCCOc2ccccc2)nc2ccccc21	42*	-23	-1	23	4
Cn1ncc2c(NNC(=O)c3ccc(Cl)cc3Cl)ncnc21	-70	-8	21	25	4
Cc1ccc(NC(=O)C2CCCN(S(=O)(=O)c3cnc[nH]3)C2)cc1F (stereo not given)	71*	-5	11	12	19
COc1ccc(S(=O)(=O)NCc2cc(-c3ccccc3Cl)no2)cc1	-4	-19	-9	6	-21
CC(CC(=O)O)Nc1ccccc1O (stereo not given)	-8	-9	-2	0	-4
N#C/C(=C\c1ccc(Cl)cc1)C(=O)Nc1cccnc1	2	-10	-8	3	-4
O=C(COc1ccc(Cl)cc1Cl)Nc1nc2n(n1)C(c1ccccc1)CC(=O)N2 (stereo not given)	58*	-22	2	20	28
CS(=O)(=O)N1CCN(C(=O)c2ccccc2F)CC1	116*	-14	8	8	7
COc1ccccc1C(=O)Nc1ccc(S(=O)(=O)NC2=NCCCCC2)cc1	52*	-2	26	25	13
CCC(=O)n1nc(-c2cccnc2)nc1NCc1ccc(OC)cc1	1	-4	-1	9	100*
Cn1nc(C(F)(F)F)c(-c2ccccc2)c1NC(=O)CSCC(=O)O	-3	-16	2	6	-3
Nc1nc(Cl)cc(Sc2ccc(F)cc2)n1	-11	-21	-10	0	-19
O=C(Oc1ccc2c(=O)c(Cl)coc2c1)c1cccnc1	-10	-8	66*	30	23
Cc1ccn2cc(-c3cccc([N+](=O)[O-])c3)nc2c1	4	-15	2	12	-2
SMILES	hK5 inh	Furin inh	FXIa inh	FXIIa inh 1536	thrombin 1536
Cc1ccc(NC2CC(=O)N(c3cccc([N+](=O)[O-])c3)C2=O)cc1 (stereo not given)	-1	-10	-4	5	-1
CCOC(=O)c1cncc(C#CCO)c1	-2	-10	0	4	-6
CC(=O)n1nc(-c2ccccc2)nc1NCc1ccc(N(C)C)cc1	-24	-20	-6	-7	61*
CCOC(=O)CC1Sc2ccccc2NC1=O (stereo not given)	0	-21	2	3	-23
CSc1nc(-c2ccc(Cl)cc2)nn1C(=O)c1ccccc1	63*	-17	23	17	29
C=C(C)CN=c1scc(C)n1/N=C/c1ccco1	43*	-8	4	10	9
